From ChEMBL document CHEMBL4732250, “Investigations on substituted (2-aminothiazol-5-yl)(imidazo[1,2-a]pyridin-3-yl)methanones for the treatment of Alzheimer's disease” (Bioorg Med Chem, 2021) come the findings set out here.

The source made the active and inactive calls. The calls are words filed in the database; no cut-off is given here.

Data set [1] concerns Rattus norvegicus. Briefly: Antiinflammatory activity in Sprague-Dawley rat acute model of carrageenan-induced paw edema assessed as inhibition of rat paw edema at 50 mg/kg, po pre treated for 1 hr followed by carrageenan-stimulation and measured after 3 hrs by plethysmometeric method relative to control. It is filed as functional. To be noted: time 4 hrs. Summed up:
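SD rats of either sex, 150–200 g, n = 6, dosed orally in 0.2% agar suspension. After 1 h, 0.1 mL 1% carrageenan in saline injected into the left hind sub-plantar paw. Paw volume measured by mercury plethysmometer before and 3 h after injection. % edema inhibition calculated. Mean ± SEM.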

Data set [2] can be described thus: Toxicity in AlCl3-induced Sprague-Dawley rat assessed as reduction in HGB level at 50 mg/kg, po after 28 days by automated haematology analyser. To be noted: in vivo, 672 h, time 28 day. The class given is organism-based. In short, it runs like this: (§1)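 On day 29 of the AlCl3 model (28 days of oral dosing), blood was drawn from the retro-orbital sinus under isoflurane into heparinized tubes. Haemoglobin and haematocrit were measured on a haematology analyser.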

Data set [3] can be described thus: Toxicity in AlCl3-induced Sprague-Dawley rat assessed as reduction in HCT level at 50 mg/kg, po after 28 days by automated haematology analyser. It is filed as organism-based. The conditions noted are these: in vivo, 672 h, time 28 day. Summed up: as §1
Data set [4] relates to Rattus norvegicus. Nature of the data set: Antiinflammatory activity in Sprague-Dawley rat chronic model of formalin-induced paw edema assessed as inhibition of rat paw edema at 50 mg/kg, po pre treated for 1 hr followed by formalin-stimulation and measured after 3 days by plethysmometeric method relative to control. It is filed as functional. To be noted: 72 h, time 3 day. Summed up:
(§2)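 Chronic paw edema. Oral pre-dose in 0.2% agar; after 1 h, 0.1 mL 2% formalin in saline injected into the left hind sub-plantar paw, repeated on 5 consecutive days. Paw volume by plethysmometer. % inhibition of edema size relative to disease control, days 1–5. n = 6, mean ± SEM, one-way ANOVA with Tukey's test.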

Data set [5] deals with Rattus norvegicus. Nature of the data set: Antialzheimer activity against AlCl3-induced Sprague-Dawley rat assessed as change in brain SODactivity at 50 mg/kg, po after 28 days. The class given is functional, organism-based. The conditions noted are these: time 28.0 day. In short, it runs like this:
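Brain SOD activity. Rats were dosed orally for 28 days in 0.2% agar suspension, each followed by AlCl3 4.2 mg/kg i.p. Brains were taken on day 29, washed in saline and homogenized in chilled 50 mM Tris pH 8.2. Triton X-100 treatment at 4 °C, 30 min, then centrifugation. Pyrogallol was added and A420 read at 0 and 9 min, per gram fresh tissue. n = 6.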

Data set [6] has as its system Rattus norvegicus. Nature of the data set: Antialzheimer activity against AlCl3-induced Sprague-Dawley rat assessed as improved in working memory at 50 mg/kg, po for 7 to 28 days by Y maze test. The class given is functional, organism-based. The conditions noted are these: time 7-28 day. In short, it runs like this:
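Y-maze: rats trained for 5 consecutive days. Arm entries recorded; SAP = total entries minus two; % alteration = actual ÷ maximum alteration × 100. Assessed on days 7, 14, 21 and 28 of daily oral dosing in 0.2% agar plus AlCl3 4.2 mg/kg i.p. n = 6, two-way ANOVA with Tukey's test.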

Data set [7] deals with Rattus norvegicus. Briefly: Antiinflammatory activity in Sprague-Dawley rat chronic model of formalin-induced paw edema assessed as inhibition of rat paw edema at 50 mg/kg, po pre treated for 1 hr followed by formalin-stimulation and measured after 5 day by plethysmometeric method relative to control. It is filed as functional. The conditions noted are these: 120 h. Summed up:
as §2

The subject of data set [8] is Rattus norvegicus. Briefly: Antialzheimer activity against AlCl3-induced Sprague-Dawley rat assessed as reduction in brain LPO activity at 50 mg/kg, po after 28 days by UV-VIS spectrophotometric method. To be noted: time 28.0 day. It is filed as functional, organism-based. In short, it runs like this: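 Brain LPO as MDA by the TBA reaction. AlCl3 model: oral dosing in 0.2% agar for 28 days plus AlCl3 4.2 mg/kg i.p. daily. Day-29 brains were homogenized in HBSS pH 7.4 and the pellet resuspended. Reaction with SDS, acetic acid pH 3.5 and TBA at 95 °C for 1 h, then n-butanol:pyridine extraction. Read at 532 nm, extinction coefficient applied, per gram organ. n = 6.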

In data set [9] the test system is Rattus norvegicus. Nature of the data set: Antialzheimer activity against AlCl3-induced Sprague-Dawley rat assessed as improved in learning memory by measuring suppression of CAR at 50 mg/kg, po for 7 to 28 days by pole test. The class given is functional, organism-based. To be noted: time 7-28 day. Summed up:
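Cook's pole-climbing apparatus used for conditioned avoidance response with foot shock, in acquisition and test sessions. Rats received oral dosing in 0.2% agar plus AlCl3 4.2 mg/kg i.p. daily for 28 days. CAR was recorded on days 7, 14, 21 and 28. n = 6 per group.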

Data set [10] deals with Rattus norvegicus. Briefly: Antialzheimer activity against AlCl3-induced Sprague-Dawley rat assessed as reduction in hippocampal neuronal degeneration at 50 mg/kg, po after 28 days by H and E staining based microscopic method. It is filed as functional, organism-based. The conditions noted are these: time 28.0 day. In short, it runs like this:
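Hippocampal neuronal degeneration. After 28 days of oral dosing in 0.2% agar with daily AlCl3 4.2 mg/kg i.p., brain sections were HE-stained and hippocampal regions examined at 100X.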

Data set [11] is described as follows: Toxicity in AlCl3-induced Sprague-Dawley rat assessed as focal erosions in intestine at 50 mg/kg, po after 28 days by H and E staining based microscopic method. It is filed as organism-based. To be noted: in vivo, 672 h, time 28 day. Summed up:
(§3)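 Gastrointestinal damage in AlCl3-model rats, 28 days of oral dosing. Stomach and intestines were washed in cold PBS 0.01 M pH 7.4 and fixed 24 h in 10% neutral buffered formalin. After a 70% ethanol wash, haemorrhagic damage was measured by digital vernier caliper for the lesion index. HE-stained sections examined microscopically.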

Data set [12] can be described thus: Toxicity in AlCl3-induced Sprague-Dawley rat assessed as intestine lesion at 50 mg/kg, po after 28 days by H and E staining based microscopic method. The class given is organism-based. To be noted: in vivo, 672 h, time 28 day. In short, it runs like this: as §3
A short description of data set [13]: Toxicity in AlCl3-induced Sprague-Dawley rat assessed as reduction in serum albumin level at 50 mg/kg, po after 28 days by automated analyser. The conditions noted are these: in vivo, 672 h, time 28 day. The class given is organism-based. In short, it runs like this: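 Under isoflurane, retro-orbital blood was collected into non-heparinized tubes after the 28-day AlCl3 model with oral dosing. Serum % albumin and total protein were measured on an automated clinical chemistry analyser.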

For data set [14], the system named is Rattus norvegicus. Nature of the data set: Antialzheimer activity against AlCl3-induced Sprague-Dawley rat assessed as improved in spatial working memory at 50 mg/kg, po for 7 to 28 days by elevated plus maze test. The conditions noted are these: time 7-28 day. It is filed as functional, organism-based.
For data set [15], the system named is Rattus norvegicus. Nature of the data set: Antiinflammatory activity in Sprague-Dawley rat chronic model of formalin-induced paw edema assessed as inhibition of rat paw edema at 50 mg/kg, po pre treated for 1 hr followed by formalin-stimulation and measured after 2 days by plethysmometeric method relative to control. It is filed as functional. The conditions noted are these: 48 h, time 2 day. In short, it runs like this:
as §2

Data set [16] can be described thus: Toxicity in AlCl3-induced Sprague-Dawley rat assessed as focal erosions in stomach at 50 mg/kg, po after 28 days by H and E staining based microscopic method. It is filed as organism-based. To be noted: in vivo, 672 h, time 28 day. In short, it runs like this: as §3
Data set [17] relates to Rattus norvegicus. Briefly: Antialzheimer activity against AlCl3-induced Sprague-Dawley rat assessed as reduction in plaque formation in the cortex region at 50 mg/kg, po after 28 days by congo red staining based microscopic method. The conditions noted are these: time 28.0 day. The class given is functional, organism-based. In short, it runs like this:
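Cortical amyloid plaques in Congo red-stained brain sections viewed at 100X. Rats had 28 days of oral dosing in 0.2% agar plus AlCl3 4.2 mg/kg i.p.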

Data set [18] can be described thus: Toxicity in AlCl3-induced Sprague-Dawley rat assessed as stomach lesion at 50 mg/kg, po after 28 days by H and E staining based microscopic method. The class given is organism-based. The conditions noted are these: in vivo, 672 h, time 28 day. In short, it runs like this:
as §3

For data set [19], the system named is Rattus norvegicus. Briefly: Antiinflammatory activity in Sprague-Dawley rat chronic model of formalin-induced paw edema assessed as inhibition of rat paw edema at 50 mg/kg, po pre treated for 1 hr followed by formalin-stimulation and measured after 4 days by plethysmometeric method relative to control. It is filed as functional. The conditions noted are these: 96 h, time 4 day. In short, it runs like this:
as §2

Data set [20] relates to Rattus norvegicus. Nature of the data set: Antiinflammatory activity in Sprague-Dawley rat chronic model of formalin-induced paw edema assessed as inhibition of rat paw edema at 50 mg/kg, po pre treated for 1 hr followed by formalin-stimulation and measured after 1 day by plethysmometeric method relative to control. To be noted: 24 h. It is filed as functional. Summed up: as §2

For data set [21], the system named is Rattus norvegicus. Nature of the data set: Antiinflammatory activity in Sprague-Dawley rat chronic model of formalin-induced paw edema assessed as inhibition of rat paw edema at 40 mg/kg, po pre treated for 1 hr followed by formalin-stimulation and measured after 2 days by plethysmometeric method relative to control. It is filed as functional. The conditions noted are these: 48 h, time 2 day. In short, it runs like this:
as §2

Data set [22] has as its system Rattus norvegicus. Briefly: Antiinflammatory activity in Sprague-Dawley rat chronic model of formalin-induced paw edema assessed as inhibition of rat paw edema at 40 mg/kg, po pre treated for 1 hr followed by formalin-stimulation and measured after 5 days by plethysmometeric method relative to control. The class given is functional. To be noted: 120 h, time 5 day. In short, it runs like this: as §2

Data set [23] deals with Rattus norvegicus. Briefly: Antiinflammatory activity in Sprague-Dawley rat chronic model of formalin-induced paw edema assessed as inhibition of rat paw edema at 40 mg/kg, po pre treated for 1 hr followed by formalin-stimulation and measured after 4 days by plethysmometeric method relative to control. The class given is functional. To be noted: 96 h, time 4 day. In short, it runs like this: as §2

The subject of data set [24] is Rattus norvegicus. Briefly: Antiinflammatory activity in Sprague-Dawley rat chronic model of formalin-induced paw edema assessed as inhibition of rat paw edema at 40 mg/kg, po pre treated for 1 hr followed by formalin-stimulation and measured after 3 days by plethysmometeric method relative to control. It is filed as functional. To be noted: 72 h, time 3 day. In short, it runs like this:
as §2

Data set [25] relates to Rattus norvegicus. Nature of the data set: Antiinflammatory activity in Sprague-Dawley rat chronic model of formalin-induced paw edema assessed as inhibition of rat paw edema at 40 mg/kg, po pre treated for 1 hr followed by formalin-stimulation and measured after 1 day by plethysmometeric method relative to control. The class given is functional. The conditions noted are these: 24 h. In short, it runs like this: as §2

In the case of `Cc1ccn2c(C(=O)c3sc(N)nc3-c3ccccc3)cnc2c1`, the inhibition in vivo at 50 mg/kg in the data set on Rattus norvegicus [1] is 26%.
`Cc1ccn2c(C(=O)c3sc(N)nc3N(C)C)cnc2c1`: the Activity entry in data set [2], in [3], in [11], in [12], in [13] and in [16] was “Non-Toxic” each time. Moreover, the Activity entry in data set [18] was “Non-Toxic”. Besides, the inhibition in vivo at 50 mg/kg in the data set on Rattus norvegicus [4] worked out at 65%; with Rattus norvegicus [7], 63%; in the data set on Rattus norvegicus [15], 67%; with Rattus norvegicus [19], 60%; with Rattus norvegicus [1], 85%; in the data set on Rattus norvegicus [20], 58%. The result in the data set with Rattus norvegicus [5], with Rattus norvegicus [6], in the data set on Rattus norvegicus [8], in the data set with Rattus norvegicus [9], in the data set with Rattus norvegicus [10] and in the data set on Rattus norvegicus [14] was Active. Also, in the data set on Rattus norvegicus [17], the result was Active.
As for `Cc1ccc2ncc(C(=O)c3sc(N)nc3C)n2c1`, the inhibition in vivo at 50 mg/kg in the data set on Rattus norvegicus [1] came to 33%.
Turning to `Cc1ccn2c(C(=O)c3cnc(N)s3)cnc2c1`, the inhibition in vivo at 50 mg/kg with Rattus norvegicus [4] stood at 36%; in the data set with Rattus norvegicus [7], 18%; in the data set with Rattus norvegicus [15] it was 24%; in the data set with Rattus norvegicus [19], 23%; in the data set with Rattus norvegicus [1] it was 77%; with Rattus norvegicus [20], 30%.
On to `Cc1ccc2ncc(C(=O)c3sc(N)nc3-c3ccccc3)n2c1`, for which the inhibition in vivo at 50 mg/kg in the data set with Rattus norvegicus [1] came out at 77%.
For the compound `Cc1ccc(-c2cc(C(F)(F)F)nn2-c2ccc(S(N)(=O)=O)cc2)cc1` [CELECOXIB], the inhibition in vivo at 40 mg/kg in the data set with Rattus norvegicus [21] came out at 74%; in the data set on Rattus norvegicus [22], 68%; in the data set with Rattus norvegicus [23], 70%; in the data set on Rattus norvegicus [24] it was 70%; in the data set with Rattus norvegicus [25], 67%.
As to `Cc1cccn2c(C(=O)c3sc(N)nc3-c3ccccc3)cnc12`, in the data set on Rattus norvegicus [1], the inhibition in vivo at 50 mg/kg is 20%.
Take `Nc1ncc(C(=O)c2cnc3ccccn23)s1`: the inhibition in vivo at 50 mg/kg in the data set with Rattus norvegicus [1] came out at 33%.
The same measure, in the same setting: to `Cc1ccn2c(C(=O)c3sc(N)nc3C)cnc2c1` belongs 66%; to `Cc1nc(N)sc1C(=O)c1cnc2ccccn12`, 53%.
